Results on 97 compounds are retold here after ChEMBL document CHEMBL4513216, “Probing the Open Global Health Chemical Diversity Library for Multistage-Active Starting Points for Next-Generation Antimalarials” (ACS Infect Dis, 2020).

The data set is described as follows: Toxicity liver stage against HepG2, at 10uM. The data set is classed as cell-based. Further details: test concentration 10 uM, cell line HepG2-A16-CD81EGFP. The settings on record: human, HepG2-A16-CD81EGFP cells; read-out: INHIBITION
The method, boiled down: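 Uninfected HepG2-A16-CD81EGFP cells, 3 × 10^3 per well, 1536-well, plated on prespotted compound at 10 μM final, parasite-free screening media added to match infected plates; puromycin 10 μM positive, DMSO 0.5% negative; run in parallel with 48 h PbLuc assay at 37 °C, 5% CO2; viability by CellTiter-Glo luminescence, normalized to controls.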
Turning to `Cc1cnc(C(=O)N2C[C@@H](NS(C)(=O)=O)[C@@H]3OCCC[C@@H]32)cn1`, the cytotoxicity at 10 µM was -89.7%.

As for `Cc1cnc(CN(Cc2ccccc2)CC2CCOCC2)cn1`, the cytotoxicity at 10 µM came out at 15.6%.

For `CCN(CC)C(=O)CSc1nc2cc(C)nc-2c(O)n1CC`, the cytotoxicity at 10 µM was 6.58%.

Regarding `COc1ccc2c(=O)n(CC3CCCCN3C)ccc2c1OC` (configuration not stated), the cytotoxicity at 10 µM was 3.19%.

Consider `O=C(Nc1cc(N2CCOCC2)ncn1)c1cnccn1`, for which the cytotoxicity at 10 µM is -3.45%.

As to `CCCc1nc(C(C)(C)NC(=O)C2CC(=O)N(C3CCCC3)C2)no1` (configuration not stated), the cytotoxicity at 10 µM was -0.734%.

Take `CC(C#N)CNC(=O)Nc1ccc(-c2ccc[nH]2)cc1` (configuration not stated): the cytotoxicity at 10 µM worked out at 1.2%.

`CC1(C)CC(=O)c2cnc3nc(N4CCCCC4)nc(O)c3c2C1`: the cytotoxicity at 10 µM is -0.0124%.

For `CC(C)N1CCCC(C(=O)N(C)CCCc2cnn(C)c2)C1` (configuration not stated), the cytotoxicity at 10 µM was -8.03%.

With `CSc1cc2c(cc1NC(=O)NCC1CCOC1)OCCO2` (configuration not stated), the cytotoxicity at 10 µM was -4.54%.

Regarding `COc1ccccc1CCN(C)C(=O)NC(C)c1nncn1C` (configuration not stated), the cytotoxicity at 10 µM was -1.88%.

On to `O=C1CC2(CCCCN2CC2CC2)CN1c1ccccc1` (configuration not stated), for which the cytotoxicity at 10 µM is 4.86%.

With `Cc1cc(NC(=O)c2ccc(F)cc2Cl)n(C)n1`, the cytotoxicity at 10 µM is -77.5%.

Take `CC(Cn1cccn1)NCC(=O)N(C)Cc1ccsc1` (configuration not stated): the cytotoxicity at 10 µM is -7.32%.

For the compound `COc1ccc(NC2(C(=O)N3CCn4cncc4C3)CCCC2)cc1`, the cytotoxicity at 10 µM came out at 7.42%.

For the compound `O=C(c1ccccn1)N1CCC2(CNS(=O)(=O)c3cnccc3O2)C1` (configuration not stated), the cytotoxicity at 10 µM turned out to be 14.5%.

In the case of `COCCCNC(=O)COc1ccccc1C(F)(F)F`, the cytotoxicity at 10 µM came out at 14.7%.

With `CC(=O)N1N=C(c2cccs2)OC1C(=O)Nc1ccccc1` (configuration not stated), the cytotoxicity at 10 µM was -5.58%.

Take `COCCN(Cc1ccoc1)C(=O)c1cccnc1SC`: the cytotoxicity at 10 µM was 12.4%.

Turning to `OCC1CCCCN1CCn1ccnc1-c1ccc2c(c1)OCCO2` (configuration not stated), the cytotoxicity at 10 µM was -3.65%.

For `Cc1cc(CNC(=O)Nc2cc(F)cc(N3CCCC3)c2)no1`, the cytotoxicity at 10 µM was -17.7%.

Consider `CC(C)(C)N1CCN(C(=O)Nc2cc(C(F)(F)F)c[nH]c2=O)CC1`, for which the cytotoxicity at 10 µM turned out to be 5.08%.

`O=C(CN1CCNC1=O)NCc1ccc2sccc2c1`: the cytotoxicity at 10 µM is 5.05%.

With `Cc1cn(CC(=O)NC2CCN(C(=O)C3CC3)CC2)c2ccccc12`, the cytotoxicity at 10 µM was -3.57%.

In the case of `CCN(c1ccc(C(=O)N2CCC(C(N)=O)CC2)cc1)S(=O)(=O)CC`, the cytotoxicity at 10 µM is 11.6%.

On to `Cc1cc(C(=O)N2CCn3cnc(COCC4CC4)c3C2)no1`, for which the cytotoxicity at 10 µM amounted to 1.85%.

As for `Cc1cc2c(=O)n3c(nc2s1)CCN(Cc1c[nH]cn1)CC3`, the cytotoxicity at 10 µM was -17.6%.

Turning to `Cc1cccc(-c2ccc(C(=O)N3CCN(C4CC4)CC3)c(=O)[nH]2)c1`, the cytotoxicity at 10 µM was determined as 13.2%.

In the case of `Nc1nc2c(c(N3CCCC3)n1)CCN(Cc1ccccn1)CC2`, the cytotoxicity at 10 µM is -35.3%.

`CN1C(=O)CO[C@H](c2ccc(NC(=O)NC(C)(C)C)cc2)[C@H]1CO`: the cytotoxicity at 10 µM was -0.973%.

Take `CSCCc1c(-c2ccccc2)ncn1CCNc1cccnc1`: the cytotoxicity at 10 µM was determined as 5.29%.

In the case of `Cc1nc(CNC(=O)c2cc(COc3ccccc3)[nH]n2)n[nH]1`, the cytotoxicity at 10 µM was 8.52%.

Regarding `Cc1nc(C(=O)N2CCCC(c3cc(C(F)(F)F)[nH]n3)C2)c[nH]1` (configuration not stated), the cytotoxicity at 10 µM was -0.945%.

Regarding `Cc1cc(CN(C)C(=O)NCc2ccnc(OC3CCCC3)c2)no1`, the cytotoxicity at 10 µM is 9.52%.

In the case of `Cc1cc(C)c(CNC(=O)N2CCC(N3CCCC3)CC2)c(=O)[nH]1`, the cytotoxicity at 10 µM was -3.52%.

For `CNc1snc(C)c1C(=O)N1CCCC(n2ccnc2C)C1` (configuration not stated), the cytotoxicity at 10 µM was -14.1%.

As to `O=C(CC1CC1)N1CCC2(CC1)CN(Cc1cccnc1)C(=O)CO2`, the cytotoxicity at 10 µM was 3.59%.

`COCC(C)NC(=O)N1CCN(S(C)(=O)=O)CC1` (configuration not stated): the cytotoxicity at 10 µM is -6.53%.

For the compound `CCCn1cc(C(=O)NC(CC(=O)O)c2ccccc2F)c(C)n1` (configuration not stated), the cytotoxicity at 10 µM is -43.9%.

For `CSCCCN1CCCC1c1noc(C)n1` (configuration not stated), the cytotoxicity at 10 µM is -7.59%.

As for `COCCCn1c(CN2CCSCC2)cnc1S(=O)(=O)C1CCCC1`, the cytotoxicity at 10 µM was -3.89%.

`CC(=O)N1CCC2(C1)c1ccccc1S(=O)(=O)N2CCC(C)C` (configuration not stated): the cytotoxicity at 10 µM is -9.11%.

Regarding `CS(=O)(=O)c1snnc1C1CCN(Cc2cccc(O)c2)CC1`, the cytotoxicity at 10 µM was -8.91%.

`Cc1cccc(NC(=O)C2CCCN2C(=O)c2ccco2)c1C` (configuration not stated): the cytotoxicity at 10 µM is -2.59%.

Regarding `CSCCC(C)(O)CNC(=O)c1ccsc1` (configuration not stated), the cytotoxicity at 10 µM was -4.57%.

In the case of `Cc1cccc(N2CCCC3(C2)CN(c2nncs2)CCO3)c1` (configuration not stated), the cytotoxicity at 10 µM stood at 9%.

For `CCN(CC)C(CNCc1ccc(C)o1)c1ccco1` (configuration not stated), the cytotoxicity at 10 µM turned out to be 3.23%.

With `CCc1noc(C)c1C(=O)N1CCCC1Cn1cc(C)cn1` (configuration not stated), the cytotoxicity at 10 µM was -6.46%.

On to `CCn1nc(C)c2c1cnn2CCNS(=O)(=O)CC`, for which the cytotoxicity at 10 µM came out at 2.63%.

Consider `CC(C)CN1Cc2c(C(=O)NC3CC3)ncn2-c2ccccc2S1(=O)=O`, for which the cytotoxicity at 10 µM is -77.6%.

Turning to `COc1cccc(N2CCC(N3CCOC(C(F)(F)F)C3)CC2)c1` (configuration not stated), the cytotoxicity at 10 µM was -1.71%.

As to `O=C(NCCC1=CCCCC1)c1cc(-c2ccc(O)cc2)n[nH]1`, the cytotoxicity at 10 µM was 38.8%.

As for `COc1ccccc1CN(Cc1cccnc1)Cc1c[nH]c(C)n1`, the cytotoxicity at 10 µM worked out at 6.43%.

As for `CC(=O)N(C)CC(=O)NCC1(c2c(F)cccc2F)CCCC1`, the cytotoxicity at 10 µM was -3.86%.

As for `NC(=O)c1sc2ccccc2c1C1CCN(S(=O)(=O)N2CCOCC2)C1` (configuration not stated), the cytotoxicity at 10 µM was 11.8%.

With `CS(=O)(=O)N1CCC(N2CCCC2c2ccccn2)CC1` (configuration not stated), the cytotoxicity at 10 µM is -7.65%.

With `Cc1ccc(CN2CCC3(CCC3NS(=O)(=O)c3ccccc3)CC2)o1` (configuration not stated), the cytotoxicity at 10 µM was -2.97%.

On to `CC1N(c2cnn(C)c2)C(=O)COC12CCN(Cc1ccoc1)CC2` (configuration not stated), for which the cytotoxicity at 10 µM worked out at 0.997%.

As to `CCN(C)Cc1cccc(CNC(=O)NCCc2ccccn2)c1`, the cytotoxicity at 10 µM was 2.8%.

With `Cc1cc(C)c2c(N3CCN(Cc4ncccc4C)CC3)ncnc2n1`, the cytotoxicity at 10 µM amounted to 1.92%.

With `COc1ccc(CN(C)[C@@H]2CN(C(=O)c3cccs3)C[C@H]2O)cc1`, the cytotoxicity at 10 µM is -0.619%.

For `CCOc1ncccc1CNC(=O)c1cc(C)on1`, the cytotoxicity at 10 µM was -19%.

For the compound `Cc1ccc(NCc2cccc3cn[nH]c23)cc1OC1CCOC1` (configuration not stated), the cytotoxicity at 10 µM was 1.44%.

As for `CCN(C)c1ncnc2c1CCN(CC1CCOC1)CC2` (configuration not stated), the cytotoxicity at 10 µM is -79.3%.

Take `CCC(NC(=O)C(C)C)c1ccccc1C` (configuration not stated): the cytotoxicity at 10 µM came out at 5.81%.

On to `CCc1nnc2n1CCN(Cc1cc(Cl)c3c(c1)OCCO3)C2`, for which the cytotoxicity at 10 µM is -8.95%.

Take `N#CCC(=O)NCc1nnc2n1CCN(Cc1cccs1)C2`: the cytotoxicity at 10 µM is -136%.

For `CC(C(=O)NCC1CCCCC1)S(=O)(=O)Cc1csc(-c2cccs2)n1` (configuration not stated), the cytotoxicity at 10 µM is -9.44%.

Turning to `CCc1cccc(C)c1NC(=O)c1ccccc1N(C)S(C)(=O)=O`, the cytotoxicity at 10 µM was found to be 17.8%.

`COCCNc1nc2c(c(NCc3cnc(C)cn3)n1)CCNCC2`: the cytotoxicity at 10 µM was -0.106%.

Take `CC(C)Sc1ncccc1C(=O)NCc1ccc(O)cc1`: the cytotoxicity at 10 µM was -3.29%.

For the compound `Cc1ccc(-c2nc(CN3CCOC(Cn4cccn4)C3)co2)cc1` (configuration not stated), the cytotoxicity at 10 µM is -5.3%.

In the case of `CS(=O)(=O)CCC(=O)Nc1ccsc1`, the cytotoxicity at 10 µM is -3.39%.

For `O=C(c1cnccn1)N1CCN(CC2CC2)c2ncccc2C1`, the cytotoxicity at 10 µM is -3.99%.

For the compound `CC(C)c1ccc(OCCC(=O)N2CCC(C(=O)N(C)C)CC2)cc1`, the cytotoxicity at 10 µM is -17.5%.

As for `CNC(=O)[C@@H]1C[C@H]2CN(Cc3csc(C)n3)C[C@H]2N1C(C)C`, the cytotoxicity at 10 µM was 7.08%.

As to `Cc1cc(NCCN2CCNC2=O)nc2cc3c(cc12)CCC3`, the cytotoxicity at 10 µM is 2.97%.

For the compound `Cc1ccnn1CCC(=O)N1CCN(C2CCc3ccccc3C2)CC1` (configuration not stated), the cytotoxicity at 10 µM is -118%.

Turning to `Cc1n[nH]c(C2CN(C(=O)c3ccnc(C4CC4)n3)CCO2)n1` (configuration not stated), the cytotoxicity at 10 µM came out at 1.85%.

Turning to `CC(c1ccon1)N(C)C(=O)C1CCN(CC(N)=O)CC1` (configuration not stated), the cytotoxicity at 10 µM is -4.83%.

With `CN(C)S(=O)(=O)c1ccc2c(c1)N(Cc1nccn1C)CCC2`, the cytotoxicity at 10 µM was 2.26%.

`CC(C)(C)n1ncc2c(=O)n(CC(=O)NCc3ccco3)cnc21`: the cytotoxicity at 10 µM is -1.6%.

`CNS(=O)(=O)c1cc(C(=O)NC2CCOc3ccccc32)cc(C)c1C` (configuration not stated): the cytotoxicity at 10 µM was found to be 6.82%.

As to `CCn1c(C2CCCN(Cc3ccnc4ccccc34)C2)nn(C)c1=O` (configuration not stated), the cytotoxicity at 10 µM is -5.92%.

Take `Cn1ccnc1CN1CCC2(CC1)CN(Cc1cccnc1)C(=O)CO2`: the cytotoxicity at 10 µM was 4%.

Regarding `COC(=O)C(CNC(=O)Nc1nncs1)Cc1ccc(O)cc1` (configuration not stated), the cytotoxicity at 10 µM was determined as 16.9%.

With `O=C(Cc1ccc(F)cc1)NS(=O)(=O)c1ccc(F)c(F)c1`, the cytotoxicity at 10 µM is -9.07%.

Consider `O=C(NCCn1ccnc1-c1cc2n(n1)CCNC2)c1ccc(F)cc1`, for which the cytotoxicity at 10 µM was -16.9%.

As to `COCCCNc1c(-c2ccc(Cl)cc2)c(=O)c1=O`, the cytotoxicity at 10 µM is 39.2%.

As to `COc1c(CNC2CCCN(c3ncccn3)C2)c(C(C)C)nn1C` (configuration not stated), the cytotoxicity at 10 µM was -9.94%.

For the compound `O=C(c1ccncc1)N1CCCC2(CCN(c3cccnc3)C2=O)C1` (configuration not stated), the cytotoxicity at 10 µM is -131%.

As to `CCC1(CO)CCCN(C(=O)c2cc(COc3cccc(F)c3)[nH]n2)C1` (configuration not stated), the cytotoxicity at 10 µM turned out to be 5.31%.

Take `Cn1cc2ncn(CCC3CCN(Cc4ccccc4)C3)c(=O)c2n1` (configuration not stated): the cytotoxicity at 10 µM was 1.28%.

As for `Cc1nn(C)c(N2CCOCC2)c1CNC1CCCCNC1=O` (configuration not stated), the cytotoxicity at 10 µM worked out at 5.84%.

In the case of `CSc1ccc(CNC2CCN(CCc3ccncc3)CC2)cc1`, the cytotoxicity at 10 µM is -8.14%.

Consider `Cc1cc(Br)ccc1C(=O)NCCN1CCCCCC1`, for which the cytotoxicity at 10 µM is -11.6%.

On to `O=C(N[C@@H]1CCN(C(=O)c2cc[nH]c2)C[C@H]1O)c1ccccn1`, for which the cytotoxicity at 10 µM was 5.89%.
